Nine compounds from ChEMBL document CHEMBL4152363, “Andrographolide derivative as STAT3 inhibitor that protects acute liver damage in mice” (Bioorg Med Chem, 2018) can be followed below.

Each structure is given as a SMILES string. Activity calls are given as the source filed them. The calls are words filed in the database; no cut-off is given here.

Data set [1] concerns the target T1, Signal transducer and activator of transcription 3 (Homo sapiens, UniProt P40763). The data set is described as follows: Inhibition of IFNgamma-stimulated STAT3 activation in human AD293 cells incubated with IFNgamma for 16 hrs followed by compound addition measured after 24 hrs by luciferase reporter gene assay. It is filed as cell-based. Put shortly:
(§1)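 AD-293 or HeLa cells in DMEM/10% FBS stimulated with 20 pg/mL IFN-γ; compound treatment 24 h; luciferase activity measured in cell extracts; EC50 derived.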
For orientation: A reporter such as luciferase makes a cellular process visible.

In data set [2] the target is T1, Signal transducer and activator of transcription 3. The data set is described as follows: Inhibition of IFNgamma-stimulated STAT3 phosphorylation at Tyr705 residues in human AD293 cell lysates incubated with IFNgamma followed by compound addition at 10 uM by Western blot analysis. In short, it runs like this:
(§2)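 AD-293 cells treated with 1 μg/mL IFN-γ alone or with compounds at 10 μM; phospho- and total STAT1 and STAT3 assessed by western blot; representative of at least three independent experiments.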
A general note: A western blot detects proteins with antibodies after separation by electrophoresis.

Data set [3] shares this target. The data set can be described thus: Inhibition of […] activation in human AD293 cells incubated […] for 16 hrs followed by compound addition measured after 4 hrs by luciferase reporter gene assay. The data set is classed as cell-based.
Data set [4] shares this target. The data set can be described thus: Inhibition of IFNgamma-stimulated STAT3 activation in human HeLa cells incubated with IFNgamma for 16 hrs followed by compound addition measured after 24 hrs by luciferase reporter gene assay. It is filed as cell-based. In short, it runs like this:
as §1

Data set [5] shares this target. The data set can be described thus: Inhibition of […] activation in human HeLa cells incubated […] for 16 hrs followed by compound addition measured after 4 hrs by luciferase reporter gene assay. It is filed as cell-based. In short, it runs like this:
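NF-κB pathway in AD-293 or HeLa cells stimulated with 50 ng/mL TNF-α; compound treatment 4 h; luciferase activity read from cell extracts; EC50 derived.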

Another data set relates to HeLa. The data set can be described thus: Cytotoxicity against human HeLa cells. The data set is classed as cell-based. In short, it runs like this:
(§3)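 AD-293 or HeLa cells grown in high-glucose DMEM with 10% FBS and 1% penicillin-streptomycin; compound exposure 24 h; cytotoxicity reported as CC10.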

For data set [6], the target named is T1, Signal transducer and activator of transcription 3. The data set can be described thus: Inhibition of IL-6 stimulated STAT3 activation in human AD293 cells incubated with IL-6 for 16 hrs followed by compound addition measured after 6 hrs by luciferase reporter gene assay. The data set is classed as cell-based. Put shortly:
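AD-293 cells stimulated with 2.5 μg/mL IL-6; compound treatment 6 h; luciferase activity read from cell extracts; EC50 derived.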

The target in data set [7] is T2, Signal transducer and activator of transcription 1-alpha/beta (Homo sapiens) (UniProt P42224).
T2 sequence (whole entry): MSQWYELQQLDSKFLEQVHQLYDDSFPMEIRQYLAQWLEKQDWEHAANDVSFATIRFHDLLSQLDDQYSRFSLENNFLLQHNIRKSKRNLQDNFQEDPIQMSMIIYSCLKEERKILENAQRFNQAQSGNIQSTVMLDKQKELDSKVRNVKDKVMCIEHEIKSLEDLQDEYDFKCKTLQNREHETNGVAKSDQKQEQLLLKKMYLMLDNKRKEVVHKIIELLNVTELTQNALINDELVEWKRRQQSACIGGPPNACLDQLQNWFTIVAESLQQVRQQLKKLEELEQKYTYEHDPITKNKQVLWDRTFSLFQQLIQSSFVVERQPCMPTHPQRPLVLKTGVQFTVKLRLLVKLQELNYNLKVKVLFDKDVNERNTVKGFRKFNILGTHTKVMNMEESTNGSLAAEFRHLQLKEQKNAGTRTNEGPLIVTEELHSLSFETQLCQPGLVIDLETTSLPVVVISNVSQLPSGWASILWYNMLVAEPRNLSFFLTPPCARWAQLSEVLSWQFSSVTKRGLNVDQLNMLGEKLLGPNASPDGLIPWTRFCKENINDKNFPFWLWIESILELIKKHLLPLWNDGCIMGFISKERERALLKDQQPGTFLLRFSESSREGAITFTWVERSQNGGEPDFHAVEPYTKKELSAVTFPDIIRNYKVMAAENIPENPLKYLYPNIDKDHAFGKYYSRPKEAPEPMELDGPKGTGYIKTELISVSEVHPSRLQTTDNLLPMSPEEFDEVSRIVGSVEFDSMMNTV
The data set is described as follows: Inhibition of IFNgamma-stimulated STAT1 phosphorylation at Tyr701 residues in human AD293 cell lysates incubated with IFNgamma followed by compound addition at 10 uM by Western blot analysis. Put shortly:
as §2

A further data set concerns AD293. The data set can be described thus: (§4) Cytotoxicity against human AD293 cells. The conditions noted are these: ad293. It is filed as cell-based. Put shortly: as §3
A short description of data set [8]: as §4. The data set is classed as cell-based. Particulars: AD293 cells. Put shortly:
as §3

Data set [9] concerns the target T1, Signal transducer and activator of transcription 3. The data set is described as follows: Inhibition of IFNgamma-stimulated GFP/FLAG-tagged STAT3 dimerization in human AD293 cells incubated for 6 hrs by Western blot analysis. It is filed as cell-based. In short, it runs like this:
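AD-293 cells co-transfected 48 h with GFP- and FLAG-tagged STAT3 plasmids, then IFN-γ with or without compound for 6 h; 100 μg lysate (RIPA) immunoprecipitated with anti-FLAG and protein G beads; blots probed for GFP and FLAG, chemiluminescent detection.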

T1 sequence (P40763 whole entry): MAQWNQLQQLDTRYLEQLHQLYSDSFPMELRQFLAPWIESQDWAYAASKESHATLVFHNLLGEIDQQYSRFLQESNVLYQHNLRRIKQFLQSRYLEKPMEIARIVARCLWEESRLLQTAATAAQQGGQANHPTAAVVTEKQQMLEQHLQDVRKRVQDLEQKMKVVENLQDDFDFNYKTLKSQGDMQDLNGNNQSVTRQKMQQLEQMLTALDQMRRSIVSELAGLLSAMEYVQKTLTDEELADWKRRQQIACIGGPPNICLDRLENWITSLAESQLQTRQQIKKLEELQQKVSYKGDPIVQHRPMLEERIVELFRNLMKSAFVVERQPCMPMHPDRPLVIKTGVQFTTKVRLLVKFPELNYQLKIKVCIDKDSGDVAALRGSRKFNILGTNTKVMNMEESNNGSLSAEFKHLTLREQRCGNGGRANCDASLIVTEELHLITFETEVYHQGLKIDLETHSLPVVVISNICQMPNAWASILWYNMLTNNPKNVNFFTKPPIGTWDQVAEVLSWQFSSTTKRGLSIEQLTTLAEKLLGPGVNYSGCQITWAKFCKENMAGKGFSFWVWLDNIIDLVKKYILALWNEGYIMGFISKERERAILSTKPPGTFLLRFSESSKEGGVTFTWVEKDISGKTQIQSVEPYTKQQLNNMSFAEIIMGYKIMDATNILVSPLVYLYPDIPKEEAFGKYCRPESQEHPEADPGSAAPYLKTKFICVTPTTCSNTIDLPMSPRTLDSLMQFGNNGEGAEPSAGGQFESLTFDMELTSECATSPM

By EC50 is commonly meant the concentration at which the effect is half-maximal. The low end stands for greater potency, the high end for weaker potency. As to `CC(C)(C)[Si](C)(C)O[C@@H]1CC[C@]2(C)[C@H](CC[C@@]3(CO3)[C@H]2C/C=C2/C(=O)OC[C@H]2O)[C@]1(C)CO`, the EC50 in [1] is 5.39 µM; in data set [3] it was over 10 µM; in data set [4] it was 6.15 µM; in [5], over 10 µM; in data set [6], 4.16 µM. The inhibition entry in data set [2] and in data set [7] was “inactive” throughout. Also, the CC10 in the data set on HeLa and in the data set on AD293 was over 10 µM each time.
For `CC(C)(C)[Si](C)(C)O[C@@H]1CC[C@]2(C)[C@H](CC[C@]3(CO3)[C@H]2C/C=C2/C(=O)OC[C@H]2O)[C@]1(C)CO`, the EC50 was 5.38 µM in [1]; over 10 µM in [3]; 8.34 µM in data set [4]; over 10 µM in data set [5]; over 10 µM in data set [6]. Also, the inhibition result in data set [2] and in data set [7] was “inactive” in each case. The CC10 with HeLa and with AD293 was over 10 µM each time.
For the compound `C=C1CC[C@@H]2[C@](C)(CO[Si](C)(C)C(C)(C)C)[C@H](OC(C)=O)CC[C@@]2(C)[C@@H]1C/C=C1/C(=O)OC[C@H]1OC(C)=O`, the EC50 in data set [1] is 5.05 µM; in [3] it was over 10 µM; in [4], 5.8 µM; in data set [5], over 10 µM; in [6], over 10 µM. The inhibition entry in data set [2] and in [7] was “inactive” in each case. Also, the CC10 in the data set on HeLa and with AD293 was over 10 µM in each case.
What is called CC50 is the concentration at which the toxic effect on the cells reaches its halfway point. A lower CC50 goes with greater toxicity to the cells. As to `C=C1CC[C@H]2[C@@](C)(CCC(=O)[C@@]2(C)CO[Si](C)(C)C(C)(C)C)[C@@H]1C/C=C1/C(=O)OC[C@H]1O`, the EC50 in data set [1] turned out to be 3.45 µM; in data set [3] it was 7.75 µM; in data set [4] it was 8.95 µM; in data set [5], 8.81 µM; in data set [6] it was 6.45 µM. Besides, the CC10 in the data set with HeLa was over 10 µM. Besides, the CC50 in data set [8] is 2.35 µM.
Turning to `C=C1CC[C@@H]2[C@](C)(CO[Si](C)(C)C(C)(C)C)[C@H](O)CC[C@@]2(C)[C@@H]1C/C=C1/C(=O)OC[C@H]1OC(C)=O`, the EC50 in data set [1] came to 1.18 µM; in data set [3] it was 6.92 µM; in [4], 4.33 µM; in [5] it was 8.11 µM; in data set [6], 2.21 µM. This compound gave a CC10 in the data set on HeLa of over 10 µM. The same compound had a CC50 in data set [8] of 7.33 µM.
In the case of `C=C1CC[C@H]2[C@@](C)(CCC(=O)[C@@]2(C)CO[Si](C)(C)C(C)(C)C)[C@@H]1C/C=C1/C(=O)OC[C@H]1OC(C)=O`, the EC50 worked out at 1.97 µM in data set [1]; 7.52 µM in data set [3]; 4.43 µM in data set [4]; 4.57 µM in [5]; 0.99 µM in [6]. In the data set on HeLa, this compound gave a CC10 of over 10 µM. It took 7.35 µM to reach half-maximal cytotoxicity in [8] (CC50).
As to `C=C1CC[C@@H]2[C@](C)(CO)[C@H](O)CC[C@@]2(C)[C@@H]1C/C=C1/C(=O)OC[C@H]1O[Si](C)(C)C(C)(C)C`, the EC50 in [1] is 5.68 µM; in data set [3], over 10 µM; in data set [4], 6.57 µM; in data set [5], over 10 µM; in [6] it was 10.6 µM. Further, the inhibition result in [2] and in data set [7] was “inactive” throughout. The CC10 in the data set with HeLa and in the data set with AD293 was over 10 µM each time.
As for `CC(=O)OC[C@]1(C)C(=O)CC[C@@]2(C)[C@H](C/C=C3/C(=O)OC[C@H]3O[Si](C)(C)C(C)(C)C)[C@]3(CC[C@@H]21)CO3`, the EC50 in [1] is 5.38 µM; in [3], over 10 µM; in data set [4], 8.34 µM; in data set [5], over 10 µM; in data set [6], over 10 µM. The inhibition result in [2] is “Active”. The CC10 with HeLa and with AD293 was over 10 µM each time.
Broadly, the IC50 is the concentration at which inhibition is half-maximal. High values mean lower potency, low ones higher potency. For `Cc1ccc(S(=O)(=O)OCC(=O)Nc2ccc(C(=O)O)cc2)cc1`, 86 µM corresponded to half-maximal inhibition in data set [9] (IC50).
